Screening results from PubChem.
OX1R antag-1 – antagonists of human orexin 1 receptor (OX1R). Orexin/Hypocretin receptor type 1 (Homo sapiens), O43613. OX1R-expressing cells, FRET antagonist read-out. inhibition, % at 6.6 µM. 330,000 tested, 1.8% active. AID 485270, 2010; in the data active means inhibition mostly above about 38%, no sharp cut-off; inactive means mostly below about 40%
CHO parental Ca – ATP-evoked calcium signal inhibitors, parental CHO, primary screen, counter-screen for OX1R antagonist project, cell-based, fluorescence, Fluo-8 calcium dye. parental CHO-K1, ATP-induced calcium, Fluo-8 fluorescence. inhibition, % at 5.6 µM. 330,000 tested, 0.63% active;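 active means inhibition above that plate's mean sample inhibition plus 3 SD, cut at about 26% in these data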
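Test system: untransfected parental CHO cell line. Compound: one dose, 5.6 µM nominal. Detection: intracellular calcium via Fluo-8 no-wash fluorescent dye. Measure: % inhibition. Benchmarks: ATP-challenged DMSO wells low, unchallenged DMSO wells high.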
TAAR1 antag – human TAAR1 antagonists, primary screen, Fluo-8 calcium fluorescence, CHO RD-HGA16 cells; inhibition, % at 3 µM; 360,000 tested, 1.5% active; antagonist; AID 624466, 2012;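 active means inhibition above a per-plate cutoff, the mean inhibition of test compounds on that plate plus 3 SD, cut at about 49% in these data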
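Assay system: RD-HGA16 CHO cells with stable hTAAR1 and Gα16 / Reagent: EC80 β-phenethylamine stimulus / Doses: 3 µM, single point / Timing: dye loading 75 min at 37 °C, then 30 min room temperature / Measured by: Fluo-8 intracellular calcium dye fluorescence, real-time kinetic reads / Controls: vehicle wells and EC80 agonist wells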
TAAR1 ag – human TAAR1 agonists, primary screen, Fluo-8 calcium fluorescence, CHO RD-HGA16 cells; Trace amine-associated receptor 1 (Homo sapiens), Q96RJ0; vehicle wells 0%, saturating PEA agonist 100%; activation, % at 3 µM; 360,000 tested, 0.99% active;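 active means activation above the mean activation of all test compounds in the run plus 3 SD, cut at about 38% in these data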
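System: CHO-derived RD-HGA16 cells with stable Gα16 and human TAAR1 / Times: 17-24 h plating, Fluo-8 75 min 37 °C, 30 min RT / Technique: calcium-sensitive Fluo-8 signal, excitation 470-495, emission 515-575 nm / Measure: % activation relative to PEA EC100 response / Benchmarks: DMSO and PEA EC100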
GPR7 antagonist – GPR7 receptor antagonists, primary screen, cell-based, fluorescence, single concentration; Neuropeptides B/W receptor type 1 (Homo sapiens), P48145; GPR7-expressing cells, fluorescence antagonist assay; inhibition, % at 4.4 µM; 290,000 tested, 1.1% active; AID 1861, 2009; in the data active means inhibition above about 16%, passing the limit was not always enough;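 further: cells stimulated with the agonist NPW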
Target sequence (P48145 whole entry, looked up): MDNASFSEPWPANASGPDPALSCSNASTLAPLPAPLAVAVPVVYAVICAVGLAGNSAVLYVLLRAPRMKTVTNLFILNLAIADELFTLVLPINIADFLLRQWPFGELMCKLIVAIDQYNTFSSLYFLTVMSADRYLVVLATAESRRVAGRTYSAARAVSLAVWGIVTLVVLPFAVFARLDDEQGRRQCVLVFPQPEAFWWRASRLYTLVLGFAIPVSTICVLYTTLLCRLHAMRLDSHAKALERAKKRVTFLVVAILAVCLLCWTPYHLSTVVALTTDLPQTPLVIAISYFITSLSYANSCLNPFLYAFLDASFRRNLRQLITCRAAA
OX1R antag-2 – OX1R (HCRTR1) antagonists, primary screen, fluorescence, CHO/OX1R cells, Fluo-8 calcium, orexin A; Fluo-8 calcium fluorescence; inhibition, % at 5 µM; 330,000 tested, 0.43% active; AID 434989, 2010;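 active means inhibition above its plate's threshold, mean inhibition of all tested compounds on the plate plus 3 SD, cut at about 37% in these data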
TAAR1 ag confirm – human TAAR1 agonists, retest of hits, confirmation, Fluo-8 calcium fluorescence, CHO RD-HGA16 cells; shares compounds with TAAR1 ag; scaled: DMSO 0%, maximal phenethylamine 100%; activation, % at 3 µM; 2,400 tested, 82% active;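 active means activation above a cutoff set at the run's mean compound activation plus 3 SD, cut at about 39% in these data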
Ga16 nonsel ag – nonselective calcium mobilization agonists, CHO-Ga16 cells, counter-screen for hTAAR1 agonist project, cell-based, fluorescence, CHO-Ga16 parental line. AID 651787, 2012. 2,400 tested, 50% active. Fluo-8 calcium fluorescence; normalized to maximal ATP response, DMSO zero. activation, % at 3 µM. shares compounds with TAAR1 ag;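 active means activation above the run cutoff, the mean activation over all tested wells plus 3 SD, cut at about 12% in these data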
TAAR1 desensitize – TAAR1 desensitization by agonist hits, confirmation, counter-screen for TAAR1 agonist project, cell-based, fluorescence, tachyphylaxis; shares compounds with TAAR1 ag; CHO RD-HGA16 hTAAR1, Fluo-8 calcium, beta-PEA response inhibition; inhibition, % at 3 µM; 2,400 tested, 46% active;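 active means inhibition above the run cutoff, the mean inhibition of all test compounds plus 3 SD, cut at about 49% in these data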;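 further: beta-PEA stimulus applied at its EC80; loss of beta-PEA calcium signal after compound pretreatment read as receptor desensitization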
Ga16 antag count – inhibition of ATP-evoked calcium response in CHO-Ga16 cells, counter-screen for TAAR1 agonist project, cell-based, fluorescence. inhibition, % at 3 µM. shares compounds with TAAR1 ag. 2,400 tested, 39% active. CHO-Ga16 ATP-induced calcium, Fluo-8 fluorescence;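 active means inhibition above the plate's mean compound inhibition plus 3 SD, computed per plate, cut at about 22% in these data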
Hits are given with their value; – = inactive; · = no result given. In the library only some 4.5% were active in any assay of this set; here they are far more common.

SMILES	OX1R antag-1	CHO parental Ca	TAAR1 antag	TAAR1 ag	GPR7 antagonist	OX1R antag-2	TAAR1 ag confirm	Ga16 nonsel ag	TAAR1 desensitize	Ga16 antag count
CN(CC(=O)Nc1ccccc1Cl)C(=O)c1ccc(N2C(=O)CCC2=O)cc1	·	·	–	–	·	·	·	·	·	·
Cc1ccc([C@@H]2[C@@H]3C(=O)N(C)C(=O)[C@@H]3[C@]3(C)C(=O)N(Cc4ccc(-c5ccccc5)cc4)CC(=O)N23)o1	–	–	–	–	–	–	·	·	·	·
N#Cc1ccc(OCC(=O)N[C@@H](Cc2ccccc2)c2nc3ccccc3[nH]2)cc1	·	·	–	–	·	·	·	·	·	·
COc1cccc(NC(=O)C2CCN(C(=O)[C@@H]3Cc4ccccc4CN3)CC2)c1	–	–	–	–	–	–	·	·	·	·
COC(=O)C1=C(C)N(Cc2ccccc2C(F)(F)F)C(=NCc2ccccc2C(F)(F)F)NC1c1ccc(Cl)cc1 (stereo not drawn)	·	·	–	–	·	·	·	·	·	·
CN(C)c1ccc(-c2nn3c(-c4cccnc4)nnc3s2)cc1	–	–	·	·	·	–	·	·	·	·
COc1ccc(NC(=S)Nc2nc(CC(=O)Nc3ccccc3OC)cs2)cc1	–	–	–	–	–	–	·	·	·	·
COc1ccc(Nc2cc(C)nc(N3CCOCC3)n2)cc1	–	–	–	49	–	–	70	–	–	–
O=C(COC(=O)c1cc2ccccc2cc1O)Nc1cccnc1Cl	–	–	–	48	–	–	–	–	–	–
C[C@H]1CN(S(=O)(=O)C(C)(C)C)[C@@H](CCO)/C1=C\c1ccccc1	·	·	–	–	·	·	·	·	·	·
C[C@H]1CN([C@@H](C)CO)C(=O)CCCn2nncc2CO[C@@H]1CN(C)C(=O)c1ccc2ccn(C)c2c1	·	·	–	–	·	·	·	·	·	·
CC(=O)Nc1cc(NC(C)=O)cc(C(=O)N2CCCC3CCCCC32)c1 (stereo not drawn)	–	–	–	–	–	–	·	·	·	·
CC(C)(C)OC(=O)N1CCC2CCN(CCc3ccccc3)CC21 (stereo not drawn)	·	·	–	–	·	·	·	·	·	·
COc1cc(/C=C2\SC(=O)N(CCN)C2=O)ccc1OS(=O)(=O)c1cc(C)ccc1C	·	·	–	54	–	·	72	29	57	–
CN1CCN(c2nc3cc(C(F)(F)F)ccc3n3cccc23)CC1	–	–	–	62	·	–	83	20	–	–
NC(Cc1ccc(C(F)(F)F)cc1)c1csc(NC(=O)Nc2ccccc2)n1 (stereo not drawn)	·	·	–	50	·	·	61	40	63	53
COc1ccc(-c2oc(=O)c3cc(OC)c(OC)cc3c2-c2cc(F)cc(OC)c2)cc1	–	–	–	–	·	–	·	·	·	·
COC(=O)[C@H](CC(C)C)N(Cc1ccccc1)S(=O)(=O)N(Cc1ccccc1)[C@@H](CC(C)C)C(=O)OC	–	–	–	–	·	–	·	·	·	·
O=C(Nc1cccnc1)c1ccc(Cl)c(Cl)c1	–	–	–	47	–	–	41	42	–	–
OCCNc1nc(Nc2cccc(O)c2)nc2ccccc12	–	–	84	97	–	–	101	–	98	–
